Reference: ChEMBL document CHEMBL4152256, “Structure-activity relationship of new antimalarial 1-aryl-3-susbtituted propanol derivatives: Synthesis, preliminary toxicity profiling, parasite life cycle stage studies, target exploration, and targeted delivery” (Eur J Med Chem, 2018)

Tests used:
Plasmodium falciparum [1] = experiment: Antiplasmodial activity against multidrug-resistant Plasmodium falciparum FCR-3 by [3H]-hypoxanthine incorporation assay; format: functional, organism-based, FCR-3/Gambia; conditions: Plasmodium falciparum, FCR-3/Gambia
How it was run: (§1)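 Blood-stage P. falciparum 3D7 and FCR-3 were tested by a modified [3H]-hypoxanthine incorporation assay. Chloroquine was the reference in all runs.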

Plasmodium falciparum [2] = experiment: Antiplasmodial activity against chloroquine-sensitive Plasmodium falciparum 3D7 by [3H]-hypoxanthine incorporation assay; format: functional, organism-based; conditions: Plasmodium falciparum, 3D7; how it was run: as §1
[3] = Genotoxicity in Salmonella typhimurium TA1535 harboring pSK1002 assessed as survival at 0.125 mg/ml in absence of Sprague-Dawley rat liver S9 fraction after by SOS/umu assay relative to control; format: toxicity, organism-based; conditions: salmonella enterica subsp. enterica serovar typhimurium, read-out: Survival
[4] = Genotoxicity in Salmonella typhimurium TA1535 harboring pSK1002 assessed as umu gene induction at 0.125 mg/ml in absence of Sprague-Dawley rat liver S9 fraction after by SOS/umu assay relative to control; format: toxicity, organism-based; conditions: salmonella enterica subsp. enterica serovar typhimurium, read-out: FC
[5] = Genotoxicity in Salmonella typhimurium TA1535 harboring pSK1002 assessed as survival at 0.125 mg/ml in presence of Sprague-Dawley rat liver S9 fraction after by SOS/umu assay relative to control; format: toxicity, organism-based; conditions: salmonella enterica subsp. enterica serovar typhimurium, read-out: Survival
[6] = Genotoxicity in Salmonella typhimurium TA1535 harboring pSK1002 assessed as umu gene induction at 0.063 mg/ml in absence of Sprague-Dawley rat liver S9 fraction after by SOS/umu assay relative to control; format: toxicity, organism-based; conditions: salmonella enterica subsp. enterica serovar typhimurium, read-out: FC
[7] = Genotoxicity in Salmonella typhimurium TA1535 harboring pSK1002 assessed as survival at 0.063 mg/ml in presence of Sprague-Dawley rat liver S9 fraction after by SOS/umu assay relative to control; format: toxicity, organism-based; conditions: salmonella enterica subsp. enterica serovar typhimurium, read-out: Survival
[8] = Genotoxicity in Salmonella typhimurium TA1535 harboring pSK1002 assessed as umu gene induction at 0.063 mg/ml in presence of Sprague-Dawley rat liver S9 fraction after by SOS/umu assay relative to control; format: toxicity, organism-based; conditions: salmonella enterica subsp. enterica serovar typhimurium, read-out: FC
[9] = Genotoxicity in Salmonella typhimurium TA1535 harboring pSK1002 assessed as survival at 0.031 mg/ml in presence of Sprague-Dawley rat liver S9 fraction after by SOS/umu assay relative to control; format: toxicity, organism-based; conditions: salmonella enterica subsp. enterica serovar typhimurium, read-out: Survival
[10] = Genotoxicity in Salmonella typhimurium TA1535 harboring pSK1002 assessed as umu gene induction at 0.031 mg/ml in presence of Sprague-Dawley rat liver S9 fraction after by SOS/umu assay relative to control; format: toxicity, organism-based; conditions: salmonella enterica subsp. enterica serovar typhimurium, read-out: FC
[11] = Genotoxicity in Salmonella typhimurium TA1535 harboring pSK1002 assessed as survival at 0.016 mg/ml in absence of Sprague-Dawley rat liver S9 fraction after by SOS/umu assay relative to control; format: toxicity, organism-based; conditions: salmonella enterica subsp. enterica serovar typhimurium, read-out: Survival
[12] = Genotoxicity in Salmonella typhimurium TA1535 harboring pSK1002 assessed as umu gene induction at 0.016 mg/ml in absence of Sprague-Dawley rat liver S9 fraction after by SOS/umu assay relative to control; format: toxicity, organism-based; conditions: salmonella enterica subsp. enterica serovar typhimurium, read-out: FC
[13] = Genotoxicity in Salmonella typhimurium TA1535 harboring pSK1002 assessed as survival at 0.016 mg/ml in presence of Sprague-Dawley rat liver S9 fraction after by SOS/umu assay relative to control; format: toxicity, organism-based; conditions: salmonella enterica subsp. enterica serovar typhimurium, read-out: Survival
[14] = Genotoxicity in Salmonella typhimurium TA1535 harboring pSK1002 assessed as umu gene induction at 0.016 mg/ml in presence of Sprague-Dawley rat liver S9 fraction after by SOS/umu assay relative to control; format: toxicity, organism-based; conditions: salmonella enterica subsp. enterica serovar typhimurium, read-out: FC
[15] = Genotoxicity in Salmonella typhimurium TA1535 harboring pSK1002 assessed as survival at 0.008 mg/ml in absence of Sprague-Dawley rat liver S9 fraction after by SOS/umu assay relative to control; format: toxicity, organism-based; conditions: salmonella enterica subsp. enterica serovar typhimurium, read-out: Survival
[16] = Genotoxicity in Salmonella typhimurium TA1535 harboring pSK1002 assessed as umu gene induction at 0.008 mg/ml in absence of Sprague-Dawley rat liver S9 fraction after by SOS/umu assay relative to control; format: toxicity, organism-based; conditions: salmonella enterica subsp. enterica serovar typhimurium, read-out: FC
[17] = Genotoxicity in Salmonella typhimurium TA1535 harboring pSK1002 assessed as survival at 0.008 mg/ml in presence of Sprague-Dawley rat liver S9 fraction after by SOS/umu assay relative to control; format: toxicity, organism-based; conditions: salmonella enterica subsp. enterica serovar typhimurium, read-out: Survival
[18] = Genotoxicity in Salmonella typhimurium TA1535 harboring pSK1002 assessed as umu gene induction at 0.008 mg/ml in presence of Sprague-Dawley rat liver S9 fraction after by SOS/umu assay relative to control; format: toxicity, organism-based; conditions: salmonella enterica subsp. enterica serovar typhimurium, read-out: FC
[19] = Genotoxicity in Salmonella typhimurium TA1535 harboring pSK1002 assessed as survival at 0.004 mg/ml in absence of Sprague-Dawley rat liver S9 fraction after by SOS/umu assay relative to control; format: toxicity, organism-based; conditions: salmonella enterica subsp. enterica serovar typhimurium, read-out: Survival
[20] = Genotoxicity in Salmonella typhimurium TA1535 harboring pSK1002 assessed as umu gene induction at 0.004 mg/ml in absence of Sprague-Dawley rat liver S9 fraction after by SOS/umu assay relative to control; format: toxicity, organism-based; conditions: salmonella enterica subsp. enterica serovar typhimurium, read-out: FC
[21] = Genotoxicity in Salmonella typhimurium TA1535 harboring pSK1002 assessed as survival at 0.004 mg/ml in presence of Sprague-Dawley rat liver S9 fraction after by SOS/umu assay relative to control; format: toxicity, organism-based; conditions: salmonella enterica subsp. enterica serovar typhimurium, read-out: Survival
[22] = Genotoxicity in Salmonella typhimurium TA1535 harboring pSK1002 assessed as umu gene induction at 0.004 mg/ml in presence of Sprague-Dawley rat liver S9 fraction after by SOS/umu assay relative to control; format: toxicity, organism-based; conditions: salmonella enterica subsp. enterica serovar typhimurium, read-out: FC
[23] = Genotoxicity in Salmonella typhimurium TA1535 harboring pSK1002 assessed as survival at 0.002 mg/ml in absence of Sprague-Dawley rat liver S9 fraction after by SOS/umu assay relative to control; format: toxicity, organism-based; conditions: salmonella enterica subsp. enterica serovar typhimurium, read-out: Survival
[24] = Genotoxicity in Salmonella typhimurium TA1535 harboring pSK1002 assessed as umu gene induction at 0.002 mg/ml in absence of Sprague-Dawley rat liver S9 fraction after by SOS/umu assay relative to control; format: toxicity, organism-based; conditions: salmonella enterica subsp. enterica serovar typhimurium, read-out: FC
[25] = Genotoxicity in Salmonella typhimurium TA1535 harboring pSK1002 assessed as survival at 0.002 mg/ml in presence of Sprague-Dawley rat liver S9 fraction after by SOS/umu assay relative to control; format: toxicity, organism-based; conditions: salmonella enterica subsp. enterica serovar typhimurium, read-out: Survival
[26] = Genotoxicity in Salmonella typhimurium TA1535 harboring pSK1002 assessed as umu gene induction at 0.002 mg/ml in presence of Sprague-Dawley rat liver S9 fraction after by SOS/umu assay relative to control; format: toxicity, organism-based; conditions: salmonella enterica subsp. enterica serovar typhimurium, read-out: FC
[27] = Genotoxicity in Salmonella typhimurium TA1535 harboring pSK1002 assessed as survival at 0.001 mg/ml in absence of Sprague-Dawley rat liver S9 fraction after by SOS/umu assay relative to control; format: toxicity, organism-based; conditions: salmonella enterica subsp. enterica serovar typhimurium, read-out: Survival
[28] = Genotoxicity in Salmonella typhimurium TA1535 harboring pSK1002 assessed as umu gene induction at 0.001 mg/ml in absence of Sprague-Dawley rat liver S9 fraction after by SOS/umu assay relative to control; format: toxicity, organism-based; conditions: salmonella enterica subsp. enterica serovar typhimurium, read-out: FC
[29] = Genotoxicity in Salmonella typhimurium TA1535 harboring pSK1002 assessed as survival at 0.001 mg/ml in presence of Sprague-Dawley rat liver S9 fraction after by SOS/umu assay relative to control; format: toxicity, organism-based; conditions: salmonella enterica subsp. enterica serovar typhimurium, read-out: Survival
[30] = Genotoxicity in Salmonella typhimurium TA1535 harboring pSK1002 assessed as umu gene induction at 0.001 mg/ml in presence of Sprague-Dawley rat liver S9 fraction after by SOS/umu assay relative to control; format: toxicity, organism-based; conditions: salmonella enterica subsp. enterica serovar typhimurium, read-out: FC

| SMILES | IC50 (Plasmodium falciparum [1]) | IC50 (Plasmodium falciparum [2]) | viability at 0.125 mg/ml [3] | fold induction at 0.125 mg/ml [4] | viability at 0.125 mg/ml [5] | fold induction at 0.063 mg/ml [6] | viability at 0.063 mg/ml [7] | fold induction at 0.063 mg/ml [8] | viability at 0.031 mg/ml [9] | fold induction at 0.031 mg/ml [10] | viability at 0.016 mg/ml [11] | fold induction at 0.016 mg/ml [12] | viability at 0.016 mg/ml [13] | fold induction at 0.016 mg/ml [14] | viability at 0.008 mg/ml [15] | fold induction at 0.008 mg/ml [16] | viability at 0.008 mg/ml [17] | fold induction at 0.008 mg/ml [18] | viability at 0.004 mg/ml [19] | fold induction at 0.004 mg/ml [20] | further results |
| --- | --- | --- | --- | --- | --- | --- | --- | --- | --- | --- | --- | --- | --- | --- | --- | --- | --- | --- | --- | --- | --- |
| COc1ccccc1N1CCN(CCC(O)c2ccc(F)c3ccccc23)CC1 (stereo not given) | 220 nM | 70 nM | 55.9% | 0.9 | 84.4% | 0.9 | 88.4% | 0.7 | 129% | 0.6 | 63% | 1.3 | 92.4% | 1 | 67.1% | 1.3 | 99.1% | 1 | 66.5% | 1.1 | viability at 0.004 mg/ml [21]: 102%; fold induction at 0.004 mg/ml [22]: 0.8; viability at 0.002 mg/ml [23]: 65.2%; fold induction at 0.002 mg/ml [24]: 1.5; viability at 0.002 mg/ml [25]: 102%; fold induction at 0.002 mg/ml [26]: 1; viability at 0.001 mg/ml [27]: 70.5%; fold induction at 0.001 mg/ml [28]: 1.3; viability at 0.001 mg/ml [29]: 112%; fold induction at 0.001 mg/ml [30]: 0.9 |
| OC(CCN1CCN(C(c2ccccc2)c2ccccc2)CC1)c1ccc(F)c(F)c1 (stereo not given) | 370 nM | 380 nM | 24.1% | 1.4 | 117% | 4 | 112% | 0.8 | 103% | 0.8 | 36.7% | 2 | 94.9% | 0.8 | 105% | 1.2 | 101% | 0.8 | 102% | 1 | viability at 0.004 mg/ml [21]: 87.6%; fold induction at 0.004 mg/ml [22]: 0.9; viability at 0.002 mg/ml [23]: 104%; fold induction at 0.002 mg/ml [24]: 0.9; viability at 0.002 mg/ml [25]: 92.2%; fold induction at 0.002 mg/ml [26]: 0.8; viability at 0.001 mg/ml [27]: 110%; fold induction at 0.001 mg/ml [28]: 0.6; viability at 0.001 mg/ml [29]: 98.5%; fold induction at 0.001 mg/ml [30]: 0.6 |
